Assay outcomes deposited in PubChem by several laboratories.
Phagocytosis inh: inhibitors of macrophage phagocytosis | J774A.1 macrophage IgG-bead phagocytosis, imaging | inhibition, % at 5 µM | 110,000 compounds, 0.07% hits | AID 1029;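 active = inhibition above the mean of the plate negative controls plus 5 SD, cut at about 13% in these data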;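 also: phagocytic index as fraction of beads internalized from green versus red external bead signal; plate controls were DMSO negative control for no effect and cytochalasin-D positive control for full effect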
bCat KO growth: beta-catenin-lacking colon tumor cell growth suppression; HCT116 beta-catenin knockout viability, CellTiter-Glo, 60 h; active compounds read low; viability, % at 10 µM; 140,000 compounds, 1.5% hits;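 active = viability at or under a set limit, the compound median less 4 SD, cut at about 6% in these data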;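 also: 0% = Hyamine 1622 control at 20 µM and 100% = untreated cell control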
Fibroblast inh: blocks proliferation of human lung fibroblasts; LL 47 human lung fibroblast viability, ATP luminescence; active compounds read low; viability, % at 10 µM; 85,000 compounds, 1.1% hits; AID 719;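 active = viability at or below 50% in the single dose screen; inactive = viability above 50%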;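 also: compound exposure lasted 72 h before the ATP readout; 100% = median luminescence of untreated cell-only wells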
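Assay system: human lung fibroblast line LL 47, low passage. Input: 1,150 fibroblasts seeded per well. Times: overnight cell rest, 72 h compound treatment at 37 °C. Evaluation: % viability of median cell-only signal. Technique: luminescent ATP detection, CellTiter-Glo. Control set: cell-only wells, no compound.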
HUVEC inhibit: blocks proliferation of human endothelial cells; HUVEC proliferation, CellTiter-Glo luminescence, 72 h; active compounds read low; viability, % at 10 µM (by protocol); 86,000 compounds, 1.1% hits;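 active = viability at or below 30%; inactive = viability above 30%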;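 also: 100% = median luminescence of DMSO-only cell control wells on each plate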
H69AR growth 86K: blocks growth of human H69AR lung tumor cells; H69AR lung tumor viability, ATP luminescence, 72 h; active compounds read low; viability, % at 10 µM; 85,000 compounds, 6% hits;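 active = viability at or below 40%; inactive = viability above 40%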;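 also: multidrug resistant small cell line overexpressing MRP-1 efflux transporter; 100% = mean luminescence of untreated control wells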
PTEN del growth: growth suppressors of cells with PTEN tumor suppressor deletion; HCT116 PTEN-null viability, CellTiter-Glo, 60 h; active compounds read low; viability, % at 10 µM; 140,000 compounds, 1.2% hits; AID 827;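 active = viability at or below a set limit, 4 SD under the median of all tested compounds, cut at about 3.7% in these data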;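 also: PTEN knockout HCT116 line with beta catenin targeted HCT116 as companion control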
Starred values were filed as active, the others as inactive; nt = no result shown; [ ] = dose if it differs, or a comment. Shown is part of a subset that was picked to be rich in hits.

SMILES | Phagocytosis inh | bCat KO growth | Fibroblast inh | HUVEC inhibit | H69AR growth 86K | PTEN del growth
CCOc1ccc2c(c1)-c1c(ssc1=S)C(C)(C)N2C(=O)c1ccco1 | 91*[artifact] | 11 | nt | nt | nt | 15
COc1ccc(C2N=C(c3ccccc3)C(C)(C)N2O)cc1OC (centres undefined) | -1 | 91 | 96 | 86 | 91 | 79
CCCn1c(NC(=O)c2ccco2)nc2ccccc21 | 3 | 67 | nt | nt | nt | 68
Cc1ccccc1CS(=O)(=O)c1nnc([C@H](Cc2ccccc2)NC(=O)OC(C)(C)C)o1 | 1 | 3.5* | 5.5* | 62 | 1.2* | 2.8*
COc1cc(/C=C/C(=O)c2ccc(C)cc2)ccc1OCC#N | -4 | 5.6* | nt | nt | nt | 2.0*
Cc1cc(C)c[n+](C(C)C(=O)c2ccc(-c3ccccc3)cc2)c1 (centres undefined) | -10 | 17 | nt | nt | nt | 15
Cc1cc2c(cc(C(=O)OCC(=O)NCc3ccco3)n2C)s1 | nt | 25 | 71 | 58 | 27* | 27
Cc1ccc(CSC2=Nc3sccc3C3=NC(=O)CN23)cc1 | nt | 58 | nt | nt | nt | 62
COc1cc(NS(=O)(=O)c2ccc(C)cc2C)cc(OC)c1OC | 0 | 42 | 94 | 87 | 24* | 48
Cc1ccc(C)c(NC(=S)NC(NC(=O)Cc2cccc3ccccc23)C(Cl)(Cl)Cl)c1 (centres undefined) | nt | 17 | 4.4* | 4.3* | 2.3* | 2.6*
CCC(CC)C(=O)Nc1cc(C)c2c(=O)oc3ccccc3c2n1 | 0 | 61 | 98 | 79 | 52 | 54
O=C1c2cccc3cccc(c23)C(=O)N1c1nccs1 | 1 | 93 | 107 | 108 | 97 | 113
N#CCCC12CCCCC1=Nc1ccccc12 (centres undefined) | 0 | 88 | 106 | 100 | 95 | 90
COc1ccc(S(=O)(=O)Cc2ccc(C(=O)N3CCN(c4cccc(C)c4C)CC3)o2)cc1 | -1 | 12 | 71 | 53 | 23* | 14
O=C(NC1CCS(=O)(=O)C1)c1c(NC(=O)C2COc3ccccc3O2)sc2c1CCCC2 (centres undefined) | -4 | 13 | 102 | 85 | 23* | 16
O=C(/C(=C/c1ccccc1)c1ccccc1)N1CCCCC1 | nt | 89 | nt | nt | nt | 102
Cn1c(=O)[nH]c(=O)c2c1nc(N1CCN(Cc3ccccc3)CC1)n2CCCc1ccccc1 | 0 | 5.6* | 93 | 85 | 71 | 6
Cc1ccc(NC2=C/C(=N/S(=O)(=O)c3cccs3)c3ccccc3C2=O)cc1 | 0 | 1.2* | nt | nt | nt | 0.5*
CC1CC(C)CN(CCCNC(=O)Cc2c(C(=O)O)[nH]c3ccccc23)C1 (centres undefined) | 3 | 92 | 100 | 99 | 103 | 104
Cc1c(S(=O)(=O)N2CCc3ccccc3C2)c(=O)n(C)c(=O)n1C | -2 | 92 | 103 | 109 | 101 | 92
N#CC1=C2SCN(Cc3ccco3)CN2C(=O)CC1c1ccccc1F (centres undefined) | 1 | 100 | 91 | 96 | 40* | 94
CCOC(=O)c1sc(Nc2nc3c(OC)cccc3s2)nc1C | 5 | 29 | nt | nt | nt | 27
CCc1cccc(CC)c1NC(=S)NCCc1c(C)[nH]c2ccc(C)cc12 | nt | 6 | nt | nt | nt | 2.6*
COc1ccc(C)cc1S(=O)(=O)N1c2ccccc2CC1C (centres undefined) | 2 | 76 | 104 | 101 | 97 | 84
O=C(NCC1CCCO1)C(=Cc1cccc([N+](=O)[O-])c1)C(=O)NCC1CCCO1 (centres undefined) | 0 | 5.2* | nt | nt | nt | 4
SMILES | Phagocytosis inh | bCat KO growth | Fibroblast inh | HUVEC inhibit | H69AR growth 86K | PTEN del growth
O=C(O)c1ccc2c(c1)C(=O)N(c1ccc(Cl)cn1)C2=O | -1 | 93 | 102 | 92 | 81 | 107
CC1(C)CC(=O)C2=C(C1)Nc1ccccc1N=C2 | nt | 78 | 99 | 88 | 0.3* | 61
CCOc1cccc2cc(-c3cn4cc(C)ccc4n3)c(=O)oc12 | 1 | 1.1* | 24* | 92 | nt | 1.3*
CC(C)Cn1c(-c2ccco2)nc2c(c(=O)c3ccccc3n2C)c1=O | -4 | 56 | nt | nt | nt | 63
Cc1cccc(C)c1NC(=O)c1cn(-c2ccccc2)nc1-c1ccccc1 | -6 | 89 | nt | nt | nt | 95
CCCCNS(=O)(=O)c1ccc2nc(-c3cccnc3)cc(C(=O)NC(C)C)c2c1 | nt | 68 | nt | nt | nt | 69
O=C(Nc1cccc2c1CCCC2)c1ccncc1 | nt | 93 | 91 | 91 | 109 | 98
Cn1c(CSCc2ccc(F)cc2)nnc1SCC(=O)N1CCN(c2ccccc2)CC1 | 1 | 56 | nt | nt | nt | 65
CN(CC1CCCO1)S(=O)(=O)c1ccc(C(=O)Nc2nc(-c3ccccn3)cs2)cc1 (centres undefined) | 0 | 3.9* | 42* | 45 | 55 | 8
